Measurements taken from article PMC8992012 (Bioorganic & medicinal chemistry, 2021).

Tested on: NF-κB
Assay: NF-κB activation using THP1-Blue NF-κB cells
Type: cell-based, human
Settings: for NF-κB activity (in words, SAR text to Table 1): compound alone, 5 μM, 20h; for activation at 5 µM: Homo sapiens, 20 h, read-out: NF-κB SEAP Compound alone % Activation; for NF-κB induction in the presence of LPS (in words, Fig. 6): compared to compound 1
Procedure, shortened: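 THP1-Blue NF-κB cells carry a stably integrated NF-κB-inducible SEAP. They were plated at 10^5 cells/well in RPMI with 10% FBS, penicillin, streptomycin and Normocin, then treated for 20 h with 5 μM test compound (0.5% DMSO final), alone or with LPS at 10 ng/mL. Supernatant SEAP was read colorimetrically at 630 nm. Signals were two-point normalized: baseline (vehicle or LPS) 100%, reference hit 200%.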

Structure (SMILES) | NF-κB activity (in words, SAR text to Table 1) | activation at 5 µM | NF-κB induction in the presence of LPS (in words, Fig. 6)
Cc1ccc(C)c(-c2csc(NC(=O)c3ccc(S(=O)(=O)N4CCN(C(=O)OC(C)(C)C)CC4)cc3)n2)c1 [Compound 54f, tert-butyl 4-((4-((4-(2,5-dimethylphenyl)thiazol-2-yl)carbamoyl)phenyl)sulfonyl)piperazine-1-carboxylate] | inactive | – | –
Cc1cccc(-c2csc(NC(=O)c3ccc(S(=O)(=O)N4CCCCC4)cc3)n2)c1 [Compound 12c, 4-(piperidin-1-ylsulfonyl)-N-(4-(m-tolyl)thiazol-2-yl)benzamide] | inactive | 100% | –
Cc1ccc(C)c(-c2csc(NC(=O)c3ccc(S(=O)(=O)N4CCCCC4)c(Br)c3)n2)c1 [Compound 42e, 3-bromo-N-(4-(2,5-dimethylphenyl)thiazol-2-yl)-4-(piperidin-1-ylsulfonyl)benzamide] | retained NF-κB activity | – | –
Cc1cccc(C)c1-c1csc(NC(=O)c2ccc(S(=O)(=O)N3CCCCC3)cc2)n1 [Compound 12p, N-(4-(2,6-dimethylphenyl)thiazol-2-yl)-4-(piperidin-1-ylsulfonyl)benzamide] | retained activity | – | –
Cc1ccc(C)c(-c2csc(NC(=O)c3ccc(S(=O)(=O)N4CCCCC4)cc3Cl)n2)c1 [Compound 42h, 2-chloro-N-(4-(2,5-dimethylphenyl)thiazol-2-yl)-4-(piperidin-1-ylsulfonyl)benzamide] | significantly dropped | – | –
CCCc1csc(NC(=O)c2ccc(S(=O)(=O)N3CCCCC3)cc2)n1 [Compound 12i, 4-(piperidin-1-ylsulfonyl)-N-(4-propylthiazol-2-yl)benzamide] | None of these molecules had any NF-κB activity | 100% | –
Cc1ccc(C)c(-c2nc(NC(=O)c3ccc(S(=O)(=O)N4CCCCC4)cc3)sc2N2CCCCC2)c1 [Compound 18h, N-(4-(2,5-dimethylphenyl)-5-(piperidin-1-yl)thiazol-2-yl)-4-(piperidin-1-ylsulfonyl)benzamide] | completely inactive | – | –
CCCC#Cc1sc(NC(=O)c2ccc(S(=O)(=O)N3CCC(CCC)CC3)cc2)nc1-c1cc(C)ccc1C [Compound 57, N-(4-(2,5-dimethylphenyl)-5-(pent-1-yn-1-yl)thiazol-2-yl)-4-((4-propylpiperidin-1-yl)sulfonyl)benzamide] | significant loss of activity | – | –
Cc1ccccc1-c1csc(NC(=O)c2ccc(S(=O)(=O)N3CCCCC3)cc2)n1 [Compound 12b, 4-(piperidin-1-ylsulfonyl)-N-(4-(o-tolyl)thiazol-2-yl)benzamide] | inactive | 100% | –
Cc1ccc(C)c(-c2csc(NC(=O)c3ccc(S(=O)(=O)N4CCCCC4)nc3)n2)c1 [Compound 42b, N-(4-(2,5-dimethylphenyl)thiazol-2-yl)-6-(piperidin-1-ylsulfonyl)nicotinamide] | loss of activity | – | –
CC(C)(C)Cc1csc(NC(=O)c2ccc(S(=O)(=O)N3CCCCC3)cc2)n1 [Compound 12j, N-(4-neopentylthiazol-2-yl)-4-(piperidin-1-ylsulfonyl)benzamide] | None of these molecules had any NF-κB activity | – | –
Cc1ccc(C)c(-c2csc(NC(=O)c3ccc(S(=O)(=O)N4CCCCC4)c(Cl)c3)n2)c1 [Compound 42d, 3-chloro-N-(4-(2,5-dimethylphenyl)thiazol-2-yl)-4-(piperidin-1-ylsulfonyl)benzamide] | retained NF-κB activity | – | –
CCCC#Cc1sc(NC(=O)c2ccc(S(=O)(=O)N3CCCCC3)cc2)nc1-c1cc(C)ccc1Br [Compound 60, N-(4-(2-bromo-5-methylphenyl)-5-(pent-1-yn-1-yl)thiazol-2-yl)-4-(piperidin-1-ylsulfonyl)benzamide] | retained NF-κB activity | – | –
Cc1ccc(C)c(-c2csc(NC(=O)c3ccc(S(=O)(=O)N4CCCCC4)c([N+](=O)[O-])c3)n2)c1 [Compound 42f, N-(4-(2,5-dimethylphenyl)thiazol-2-yl)-3-nitro-4-(piperidin-1-ylsulfonyl)benzamide] | decline in activity | – | –
COc1cc(C(=O)Nc2nc(-c3cc(C)ccc3C)cs2)ccc1S(=O)(=O)N1CCCCC1 [Compound 42g, N-(4-(2,5-dimethylphenyl)thiazol-2-yl)-3-methoxy-4-(piperidin-1-ylsulfonyl)benzamide] | decline in activity | – | –
Cc1ccc(C)c(-c2csc(NC(=O)c3ccc(S(=O)(=O)C4CCCCC4)cc3)n2)c1 [Compound 45b, 4-(cyclohexylsulfonyl)-N-(4-(2,5-dimethylphenyl)thiazol-2-yl)benzamide] | none of these modifications at site E was tolerated | – | –
Cc1ccc(C)c(-c2csc(NC(=O)c3ccc(S(=O)(=O)N4CCCCC4)cc3Br)n2)c1 [Compound 42i, 2-bromo-N-(4-(2,5-dimethylphenyl)thiazol-2-yl)-4-(piperidin-1-ylsulfonyl)benzamide] | significantly dropped | – | –

Structure (SMILES) | NF-κB activity (in words, SAR text to Table 1) | activation at 5 µM | NF-κB induction in the presence of LPS (in words, Fig. 6)
Cc1ccc(C)c(-c2nc(NC(=O)c3ccc(S(=O)(=O)N4CCCCC4)cc3)sc2-c2ccccc2)c1 [Compound 18i, N-(4-(2,5-dimethylphenyl)-5-phenylthiazol-2-yl)-4-(piperidin-1-ylsulfonyl)benzamide] | completely inactive | – | –
Cc1ccc(C)c(-c2csc(NS(=O)(=O)c3ccc(C(=O)N4CCCCC4)cc3)n2)c1 [Compound 51, N-(4-(2,5-dimethylphenyl)thiazol-2-yl)-4-(piperidine-1-carbonyl)benzenesulfonamide] | inactive | – | –
CCCN1CCN(S(=O)(=O)c2ccc(C(=O)Nc3nc(-c4cc(C)ccc4C)cs3)cc2)CC1 [Compound 54k, N-(4-(2,5-dimethylphenyl)thiazol-2-yl)-4-((4-propylpiperazin-1-yl)sulfonyl)benzamide] | inactive | 100% | –
Cc1cccc(-c2csc(NC(=O)c3ccc(S(=O)(=O)N4CCCCC4)cc3)n2)c1C [Compound 12l, N-(4-(2,3-dimethylphenyl)thiazol-2-yl)-4-(piperidin-1-ylsulfonyl)benzamide] | retained activity | – | –
CCCN(CCC)S(=O)(=O)c1ccc(C(=O)Nc2nc(-c3cc(C)ccc3C)cs2)cc1 [Compound 54b, N-(4-(2,5-dimethylphenyl)thiazol-2-yl)-4-(N,N-dipropylsulfamoyl)benzamide] | active | – | –
CC(C)(C)c1csc(NC(=O)c2ccc(S(=O)(=O)N3CCCCC3)cc2)n1 [Compound 12k, N-(4-(tert-butyl)thiazol-2-yl)-4-(piperidin-1-ylsulfonyl)benzamide] | None of these molecules had any NF-κB activity | – | –
Cc1ccc(N=[N+]=[N-])c(-c2csc(NC(=O)c3ccc(S(=O)(=O)N4CCCCC4)cc3)n2)c1 [Compound 66, N-(4-(2-azido-5-methylphenyl)thiazol-2-yl)-4-(piperidin-1-ylsulfonyl)benzamide] | – | – | inactive
CCc1ccc(C)c(-c2csc(NC(=O)c3ccc(S(=O)(=O)N4CCCCC4)cc3)n2)c1 [Compound 12u, N-(4-(5-ethyl-2-methylphenyl)thiazol-2-yl)-4-(piperidin-1-ylsulfonyl)benzamide] | regained the NF-κB activity | – | –
CCOc1sc(NC(=O)c2ccc(S(=O)(=O)N3CCCCC3)cc2)nc1-c1cc(C)ccc1C [Compound 18l, N-(4-(2,5-dimethylphenyl)-5-ethoxythiazol-2-yl)-4-(piperidin-1-ylsulfonyl)benzamide] | partial activity | – | –
COc1cc(S(=O)(=O)N2CCCCC2)ccc1C(=O)Nc1nc(-c2cc(C)ccc2C)cs1 [Compound 42j, N-(4-(2,5-dimethylphenyl)thiazol-2-yl)-2-methoxy-4-(piperidin-1-ylsulfonyl)benzamide] | significantly dropped | – | –
Cc1ccc(C)c(-c2nnc(NC(=O)c3ccc(S(=O)(=O)N4CCCCC4)cc3)s2)c1 [Compound 18f, N-(5-(2,5-dimethylphenyl)-1,3,4-thiadiazol-2-yl)-4-(piperidin-1-ylsulfonyl)benzamide] | none of these molecules that replaced the thiazole functionality was active | – | –
C#Cc1sc(NC(=O)c2ccc(S(=O)(=O)N3CCCCC3)cc2)nc1-c1cc(C)ccc1C [Compound 18o, N-(4-(2,5-dimethylphenyl)-5-ethynylthiazol-2-yl)-4-(piperidin-1-ylsulfonyl)benzamide] | weak activity | – | –
CCCCN(CCCC)S(=O)(=O)c1ccc(C(=O)Nc2nc(-c3cc(C)ccc3C)cs2)cc1 [Compound 54c, 4-(N,N-dibutylsulfamoyl)-N-(4-(2,5-dimethylphenyl)thiazol-2-yl)benzamide] | lost activity | – | –
CCOC1CCN(S(=O)(=O)c2ccc(C(=O)Nc3nc(-c4cc(C)ccc4C)cs3)cc2)CC1 [Compound 54g, N-(4-(2,5-dimethylphenyl)thiazol-2-yl)-4-((4-ethoxypiperidin-1-yl)sulfonyl)benzamide] | very potent | – | –
Cc1ccc(N=[N+]=[N-])cc1-c1csc(NC(=O)c2ccc(S(=O)(=O)N3CCCCC3)cc2)n1 [Compound 63, N-(4-(5-azido-2-methylphenyl)thiazol-2-yl)-4-(piperidin-1-ylsulfonyl)benzamide] | – | – | retained activity
Cc1ccc(C)c(-c2csc(NC(=O)c3ccc(SC4CCCCC4)cc3)n2)c1 [Compound 45a, 4-(cyclohexylthio)-N-(4-(2,5-dimethylphenyl)thiazol-2-yl)benzamide] | none of these modifications at site E was tolerated | – | –
